# According to ChEMBL document CHEMBL1140927, “Discovery of N-(3-fluorophenyl)-1-[(4-([(3S)-3-methyl-1-piperazinyl]methyl)phenyl)acetyl]-4-piperidinamine (GSK962040), the first small molecule motilin receptor agonist clinical candidate” (J Med Chem, 2009):
# pEC50, pIC50: −log10 of the molar value.
# What was measured:
# Cytochrome P450 3A4 [1] = target: T1, Cytochrome P450 3A4 (Homo sapiens, UniProt P08684); assay: Inhibition of human CYP3A4 expressed in Escherichia coli using diethoxyfluorescein substrate by time dependent inhibition assay; type: ADME
# Cytochrome P450 3A4 [2] = target: T1, Cytochrome P450 3A4; assay: Inhibition of human CYP3A4 expressed in Escherichia coli using diethoxyfluorescein substrate assessed as decrease in enzyme activity by time dependent inhibition assay; type: ADME; design: unit not given here
# Cytochrome P450 3A4 [3] = target: T1, Cytochrome P450 3A4; assay: Inhibition of human CYP3A4 expressed in Escherichia coli using 7BQ substrate by time dependent inhibition assay; type: ADME
# Motilin receptor [4] = target: T2, Motilin receptor (Homo sapiens, UniProt O43193); assay: Agonist activity at human recombinant motilin receptor expressed in CHO cells assessed as increase in intracellular calcium by FLIPR assay; type: functional, cell-based
# Outline: (§1)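 CHO-K1 cells stably transfected with human motilin receptor, grown in DMEM/HamF-12 with 10% FBS, 2 mM GlutaMAX, 1 mg/mL Geneticin; seeded 10 000 cells/well, 24 h. Loaded with Fluo 4 (2.5 µM) in Tyrodes with probenecid, 1 h at 37.5 °C. Compound top final 12 µM, 1-in-4 dilutions; fluorescence read over 1 min; max change over baseline, four-parameter logistic fit; intrinsic activity = curve maximum relative to motilin maximum.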
# Motilin receptor [5] = target: T2, Motilin receptor; assay: Intrinsic activity at human recombinant motilin receptor expressed in CHO cells relative to motilin; type: cell-based; outline: as §1
# [6] = Aqueous solubility of the compound; type: physicochemical; conditions: aqueous medium
# Stomach [7] = assay: Potentiation of electric field stimulated-rabbit gastric antrum contraction at 0.3 uM; type: functional, Oryctolagus cuniculus
# Outline: (§2)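 Isolated native rabbit gastric antrum tissue. Cholinergic contractions are evoked by electrical field stimulation (EFS), and compound is added at the stated concentration. The read-out is % potentiation of EFS-evoked contractions, n = 4-8.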
# [8] = Tmax in Sprague-Dawley rat at 5 mg/kg, po; type: ADME, organism-based; design: dose 5 mg/kg, route oral; conditions: in vivo
# Outline: (§3)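 Male Sprague-Dawley rats (n = 3), HCl salt suspended in 1% w/v methylcellulose at 1 mg free base/mL, oral gavage 5 mL/kg for 5 mg free base/kg; serial blood up to 12 h (8 h in a second study); diluted blood analysed by LC/MS/MS, LLQ 5 ng/mL.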
# [9] = Cmax in Sprague-Dawley rat at 5 mg/kg, po; type: ADME, organism-based; design: dose 5 mg/kg, route oral; conditions: in vivo; outline: as §3
# Stomach [10] = assay: Potentiation of electric field stimulated-rabbit gastric antrum contraction at 1 uM; type: functional, Oryctolagus cuniculus; outline: as §2
# Rattus norvegicus = assay: AUC (0 to t) in Sprague-Dawley rat at 5 mg/kg, po; type: ADME, organism-based, Plasma; design: dose 5 mg/kg, route oral; conditions: in vivo; outline: as §3
# Stomach [11] = assay: Potentiation of electric field stimulated-rabbit gastric antrum contraction at 0.1 uM; type: functional, Oryctolagus cuniculus; outline: as §2
# Stomach [12] = assay: Potentiation of electric field stimulated-rabbit gastric antrum contraction at 3 uM; type: functional, Oryctolagus cuniculus
# Outline: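 Isolated rabbit gastric antrum; cholinergic contractions evoked by electrical field stimulation, compound response expressed as % potentiation of EFS-evoked contraction, n = 4-8.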
# Cytochrome P450 3A4 [13] = target: T1, Cytochrome P450 3A4; assay: Inhibition of human CYP3A4 expressed in Escherichia coli using diethoxyfluorescein substrate measured in 25 to 30 mins by time dependent inhibition assay; type: ADME
# [14] = Half life in rabbit gastric antrum native tissue at 3 uM; type: ADME, tissue-based, Oryctolagus cuniculus, Stomach
# Cytochrome P450 3A4 [15] = target: T1, Cytochrome P450 3A4; assay: Inhibition of human CYP3A4 expressed in Escherichia coli using diethoxyfluorescein substrate measured in 0 to 5 mins by time dependent inhibition assay; type: ADME
# Cytochrome P450 2C19 = Cytochrome P450 2C19 (Homo sapiens, UniProt P33261); assay: Inhibition of human CYP2C19; type: ADME
# Cytochrome P450 2C9 = Cytochrome P450 2C9 (Homo sapiens, UniProt P11712); assay: Inhibition of human CYP2C9; type: ADME
# Cytochrome P450 2D6 = Cytochrome P450 2D6 (Homo sapiens, UniProt P10635); assay: Inhibition of human CYP2D6; type: ADME
# [16] = target: Voltage-gated inwardly rectifying potassium channel KCNH2 (Homo sapiens, UniProt Q12809); assay: Binding affinity to human ERG
# Cytochrome P450 1A2 = target: T3, Cytochrome P450 1A2 (Homo sapiens, UniProt P05177); assay: Inhibition of human CYP1A2; type: ADME
# T3 sequence (P05177 whole entry): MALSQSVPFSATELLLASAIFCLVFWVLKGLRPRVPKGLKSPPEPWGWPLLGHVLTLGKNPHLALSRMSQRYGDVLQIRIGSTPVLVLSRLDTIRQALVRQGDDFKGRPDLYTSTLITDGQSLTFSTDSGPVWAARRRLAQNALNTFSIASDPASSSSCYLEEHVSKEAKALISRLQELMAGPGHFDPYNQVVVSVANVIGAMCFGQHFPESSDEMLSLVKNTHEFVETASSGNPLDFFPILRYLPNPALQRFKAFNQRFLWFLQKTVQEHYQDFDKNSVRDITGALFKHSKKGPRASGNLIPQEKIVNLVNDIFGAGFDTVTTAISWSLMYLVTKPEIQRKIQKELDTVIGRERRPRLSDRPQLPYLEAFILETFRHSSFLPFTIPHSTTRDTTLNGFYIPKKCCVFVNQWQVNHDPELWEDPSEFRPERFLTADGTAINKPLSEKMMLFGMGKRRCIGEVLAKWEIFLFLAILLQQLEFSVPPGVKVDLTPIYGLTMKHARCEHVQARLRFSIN
# [17] = Protein binding in rat plasma; type: ADME, cell-free; conditions: read-out: PPB (converted)
# [18] = Oral bioavailability in Beagle dog; type: ADME, organism-based, Canis lupus familiaris; conditions: in vivo
# Outline: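 Three dogs, two study days 7 days apart: 1 h IV infusion of 2 mg free base/kg in 0.9% saline (0.4 mg/mL, 5 mL/kg/h), then same dogs oral gavage 5 mg free base/kg in 1% methylcellulose (1 mg/mL, 5 mL/kg); serial blood up to 30 h; LC/MS/MS, LLQ 5 ng/mL.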
# [19] = Oral bioavailability in Sprague-Dawley rat; type: ADME, organism-based; conditions: in vivo
# Outline: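 Male Sprague-Dawley rats (n = 3), two study days 2 days apart: 1 h IV infusion of 1 mg free base/kg in 0.9% saline (0.2 mg/mL, 5 mL/kg/h), then oral gavage 5 mg free base/kg in 1% methylcellulose; serial blood up to 12 h; LC/MS/MS, LLQ 5 ng/mL.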
# [20] = target: Growth hormone secretagogue receptor type 1 (Homo sapiens, UniProt Q92847); assay: Agonist activity at human Ghrelin receptor; type: functional
# [21] = Protein binding in human plasma; type: ADME, cell-free; conditions: read-out: PPB (converted)
# [22] = Half life in rabbit gastric antrum native tissue at 0.3 uM; type: ADME, tissue-based, Oryctolagus cuniculus, Stomach
# T2 sequence (O43193 whole entry): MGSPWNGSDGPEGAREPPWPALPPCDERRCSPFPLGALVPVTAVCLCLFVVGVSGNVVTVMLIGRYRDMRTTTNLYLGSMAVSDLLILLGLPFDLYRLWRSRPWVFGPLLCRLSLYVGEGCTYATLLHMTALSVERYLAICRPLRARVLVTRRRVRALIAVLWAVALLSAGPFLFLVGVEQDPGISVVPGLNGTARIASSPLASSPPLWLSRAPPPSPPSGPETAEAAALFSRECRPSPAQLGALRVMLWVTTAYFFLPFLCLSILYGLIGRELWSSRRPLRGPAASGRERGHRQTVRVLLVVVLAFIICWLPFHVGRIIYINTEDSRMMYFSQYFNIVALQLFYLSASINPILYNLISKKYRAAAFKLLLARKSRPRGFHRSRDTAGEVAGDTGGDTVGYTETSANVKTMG
# T1 sequence (P08684 whole entry): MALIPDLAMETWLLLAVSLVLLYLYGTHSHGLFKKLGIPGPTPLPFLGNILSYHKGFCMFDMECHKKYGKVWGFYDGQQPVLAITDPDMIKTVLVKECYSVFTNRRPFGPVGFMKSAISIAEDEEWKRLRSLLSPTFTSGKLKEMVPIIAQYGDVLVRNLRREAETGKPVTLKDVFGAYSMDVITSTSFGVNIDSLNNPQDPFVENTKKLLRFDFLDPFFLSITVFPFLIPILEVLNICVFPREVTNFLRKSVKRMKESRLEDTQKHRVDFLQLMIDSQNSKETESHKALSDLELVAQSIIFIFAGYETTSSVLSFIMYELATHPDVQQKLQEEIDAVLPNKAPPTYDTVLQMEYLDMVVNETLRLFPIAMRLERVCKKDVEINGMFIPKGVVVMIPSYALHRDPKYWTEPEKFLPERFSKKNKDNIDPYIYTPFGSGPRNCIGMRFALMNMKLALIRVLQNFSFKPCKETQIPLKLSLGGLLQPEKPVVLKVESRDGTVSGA
# Sequence of Cytochrome P450 2C9 (P11712 whole entry): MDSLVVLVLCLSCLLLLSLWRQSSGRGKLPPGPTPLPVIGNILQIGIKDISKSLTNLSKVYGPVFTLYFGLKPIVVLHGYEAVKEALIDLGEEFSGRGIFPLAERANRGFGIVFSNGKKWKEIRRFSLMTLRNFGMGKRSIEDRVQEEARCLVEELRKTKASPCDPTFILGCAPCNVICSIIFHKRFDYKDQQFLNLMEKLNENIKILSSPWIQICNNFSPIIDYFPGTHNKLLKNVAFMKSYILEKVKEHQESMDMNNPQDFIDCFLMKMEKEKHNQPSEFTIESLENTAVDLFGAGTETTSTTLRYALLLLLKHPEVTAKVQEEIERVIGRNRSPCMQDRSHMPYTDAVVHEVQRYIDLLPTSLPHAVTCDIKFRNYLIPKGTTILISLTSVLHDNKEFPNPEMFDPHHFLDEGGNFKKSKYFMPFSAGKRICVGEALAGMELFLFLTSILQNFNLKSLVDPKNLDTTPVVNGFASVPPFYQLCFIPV
# Sequence of Cytochrome P450 2C19 (P33261 whole entry): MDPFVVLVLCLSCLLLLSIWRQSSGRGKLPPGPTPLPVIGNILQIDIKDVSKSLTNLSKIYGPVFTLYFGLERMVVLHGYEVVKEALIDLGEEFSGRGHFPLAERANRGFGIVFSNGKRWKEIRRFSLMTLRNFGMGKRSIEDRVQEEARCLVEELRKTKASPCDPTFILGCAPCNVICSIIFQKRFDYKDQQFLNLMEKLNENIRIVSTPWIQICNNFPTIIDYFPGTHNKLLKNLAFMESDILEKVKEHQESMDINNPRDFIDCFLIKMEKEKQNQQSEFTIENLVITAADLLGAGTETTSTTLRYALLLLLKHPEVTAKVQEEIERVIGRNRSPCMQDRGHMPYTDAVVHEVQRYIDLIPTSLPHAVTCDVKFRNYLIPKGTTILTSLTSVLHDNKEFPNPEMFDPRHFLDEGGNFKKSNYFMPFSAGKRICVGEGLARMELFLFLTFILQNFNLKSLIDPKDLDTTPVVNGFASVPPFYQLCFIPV
# Sequence of Cytochrome P450 2D6 (P10635 whole entry): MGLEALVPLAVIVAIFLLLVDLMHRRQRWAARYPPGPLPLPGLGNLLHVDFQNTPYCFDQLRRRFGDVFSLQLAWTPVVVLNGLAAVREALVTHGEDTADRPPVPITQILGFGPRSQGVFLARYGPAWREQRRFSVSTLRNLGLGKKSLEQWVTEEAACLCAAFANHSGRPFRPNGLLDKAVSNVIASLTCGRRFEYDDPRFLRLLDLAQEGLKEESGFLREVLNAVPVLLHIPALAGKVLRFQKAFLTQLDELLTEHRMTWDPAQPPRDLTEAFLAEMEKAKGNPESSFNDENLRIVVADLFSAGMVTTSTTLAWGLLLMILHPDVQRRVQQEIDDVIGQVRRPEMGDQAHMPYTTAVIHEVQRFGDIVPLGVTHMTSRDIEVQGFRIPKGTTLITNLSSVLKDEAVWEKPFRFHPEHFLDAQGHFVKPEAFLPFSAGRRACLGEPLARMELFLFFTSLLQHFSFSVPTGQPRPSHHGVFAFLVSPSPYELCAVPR
# Sequence of Voltage-gated inwardly rectifying potassium channel KCNH2 (Q12809 whole entry): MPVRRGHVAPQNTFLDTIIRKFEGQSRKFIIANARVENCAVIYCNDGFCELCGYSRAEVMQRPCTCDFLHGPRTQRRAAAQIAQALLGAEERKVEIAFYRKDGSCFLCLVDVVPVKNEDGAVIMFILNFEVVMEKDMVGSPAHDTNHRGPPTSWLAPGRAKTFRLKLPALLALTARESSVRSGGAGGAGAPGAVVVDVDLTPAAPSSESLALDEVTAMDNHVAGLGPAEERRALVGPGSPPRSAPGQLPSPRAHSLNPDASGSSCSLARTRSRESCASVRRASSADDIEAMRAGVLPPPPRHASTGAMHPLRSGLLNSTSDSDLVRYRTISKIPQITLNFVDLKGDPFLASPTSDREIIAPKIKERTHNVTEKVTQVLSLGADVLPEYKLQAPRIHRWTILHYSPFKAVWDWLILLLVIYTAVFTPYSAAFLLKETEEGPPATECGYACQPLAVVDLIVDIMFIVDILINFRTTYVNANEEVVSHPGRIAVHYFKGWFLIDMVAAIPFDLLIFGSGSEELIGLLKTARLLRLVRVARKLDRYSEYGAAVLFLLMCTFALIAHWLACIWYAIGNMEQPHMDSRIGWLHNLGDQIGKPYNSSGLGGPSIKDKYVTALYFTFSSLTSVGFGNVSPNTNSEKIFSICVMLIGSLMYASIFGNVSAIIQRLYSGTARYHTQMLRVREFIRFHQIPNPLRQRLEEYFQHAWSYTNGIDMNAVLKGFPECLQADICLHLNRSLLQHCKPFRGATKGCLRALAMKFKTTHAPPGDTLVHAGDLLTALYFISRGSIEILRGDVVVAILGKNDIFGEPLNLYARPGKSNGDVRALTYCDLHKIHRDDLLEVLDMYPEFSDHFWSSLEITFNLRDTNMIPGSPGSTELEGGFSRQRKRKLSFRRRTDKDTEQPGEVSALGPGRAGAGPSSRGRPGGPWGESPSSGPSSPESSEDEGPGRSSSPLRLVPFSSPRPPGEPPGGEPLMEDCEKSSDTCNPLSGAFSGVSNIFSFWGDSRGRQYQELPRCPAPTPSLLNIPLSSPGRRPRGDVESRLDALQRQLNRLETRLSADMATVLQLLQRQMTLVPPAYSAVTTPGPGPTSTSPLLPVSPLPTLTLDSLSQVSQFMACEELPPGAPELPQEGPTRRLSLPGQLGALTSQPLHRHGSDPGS
# Sequence of Growth hormone secretagogue receptor type 1 (Q92847 whole entry): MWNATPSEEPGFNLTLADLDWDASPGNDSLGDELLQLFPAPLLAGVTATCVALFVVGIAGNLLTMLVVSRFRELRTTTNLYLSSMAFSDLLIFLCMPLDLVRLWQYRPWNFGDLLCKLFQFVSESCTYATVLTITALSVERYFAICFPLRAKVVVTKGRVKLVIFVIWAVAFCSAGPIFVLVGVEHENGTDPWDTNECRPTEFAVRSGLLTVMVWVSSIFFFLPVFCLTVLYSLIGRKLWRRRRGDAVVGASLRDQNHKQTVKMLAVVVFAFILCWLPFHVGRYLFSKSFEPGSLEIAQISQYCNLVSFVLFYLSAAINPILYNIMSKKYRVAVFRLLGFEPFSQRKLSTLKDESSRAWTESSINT
compound,measurement,setting,value
C[C@H]1CN(Cc2ccc(CCC(=O)N3CCC(Nc4cccc(F)c4)CC3)cc2)CCN1,pIC50,Cytochrome P450 3A4 [1],5.00
same,Activity,Cytochrome P450 3A4 [2],3.2
same,pIC50,Cytochrome P450 3A4 [3],4.74
same,pEC50,Motilin receptor [4],7.60
same,Intrinsic activity,Motilin receptor [5],1
C[C@H]1CN(Cc2ccc(CC(=O)N3CCC(Nc4cccc(F)c4)CC3)cc2)CCN1.Cl,solubility,[6],> 1 µg/mL
C[C@H]1CN(Cc2ccc(CC(=O)N3CCC(Nc4cccc(C#N)c4)CC3)cc2)CCN1,Activity,Stomach [7],218%
same,pIC50,Cytochrome P450 3A4 [1],4.44
same,Tmax,[8],240 min
same,Cmax,[9],200 nM
same,Activity,Cytochrome P450 3A4 [2],2
same,pIC50,Cytochrome P450 3A4 [3],4.24
same,pEC50,Motilin receptor [4],8.40
same,Intrinsic activity,Motilin receptor [5],1.1
same,Activity,Stomach [10],462%
same,AUC,Rattus norvegicus,2.8 kg·min/L
same,Activity,Stomach [11],98%
C[C@H]1CN(Cc2ccc(CCC(=O)N3CCC(Nc4ccc(F)cc4)CC3)cc2)CCN1,pEC50,Motilin receptor [4],7.20
same,Intrinsic activity,Motilin receptor [5],1.2
CC(C(=O)N1CCC(Nc2ccc(F)cc2)CC1)c1ccc(CN2C[C@@H](C)N[C@@H](C)C2)cc1 (stereo partly specified),pIC50,Cytochrome P450 3A4 [1],5.06
same,Activity,Cytochrome P450 3A4 [2],7.6
same,pEC50,Motilin receptor [4],7.50
same,Intrinsic activity,Motilin receptor [5],1.1
CC[C@H]1OC(=O)[C@H](C)[C@@H](O[C@H]2C[C@@](C)(OC)[C@@H](O)[C@H](C)O2)[C@H](C)[C@@H](O[C@@H]2O[C@H](C)C[C@H](N(C)C)[C@H]2O)[C@](C)(O)C[C@@H](C)C(=O)[C@H](C)[C@@H](O)[C@]1(C)O [ERYTHROMYCIN],Activity,Stomach [7],69%
same,Activity,Stomach [12],490%
same,pIC50,Cytochrome P450 3A4 [13],6.72
same,Intrinsic activity,Motilin receptor [5],1.3
same,half-life at 3 µM,[14],24 min
same,Activity,Stomach [10],189%
same,pIC50,Cytochrome P450 3A4 [15],5.72
same,Activity,Stomach [11],14%
C[C@@H]1CN(Cc2ccc(CC(=O)N3CCC(Nc4cccc(F)c4)CC3)cc2)CCN1,pEC50,Motilin receptor [4],7.70
same,Intrinsic activity,Motilin receptor [5],0.7
C[C@@H]1CN(Cc2ccc(C(C)(C)C(=O)N3CCC(Nc4ccc(F)cc4)CC3)cc2)C[C@H](C)N1,pIC50,Cytochrome P450 3A4 [1],5.33
same,Activity,Cytochrome P450 3A4 [2],6.1
same,pEC50,Motilin receptor [4],7.50
same,Intrinsic activity,Motilin receptor [5],0.7
C[C@H]1CN(Cc2ccc(CC(=O)N3CCC(Nc4cccc(F)c4)CC3)cc2)CCN1,Intrinsic activity,Motilin receptor [5],0.9
C[C@@H]1CN(Cc2ccc(-c3cccnc3C(=O)N3CCC(Nc4ccc(F)cc4)CC3)cc2)C[C@H](C)N1.Cl,solubility,[6],≥ 1 µg/mL
C[C@@H]1CN(Cc2ccc(CCC(=O)N3CCC(Nc4ccc(F)cc4)CC3)cc2)C[C@H](C)N1,pEC50,Motilin receptor [4],7.30
same,Intrinsic activity,Motilin receptor [5],0.9
C[C@@H]1CN(Cc2ccc(-c3cccnc3C(=O)N3CCC(Nc4ccc(F)cc4)CC3)cc2)C[C@H](C)N1,Activity,Stomach [12],343%
same,pIC50,Cytochrome P450 2C19,< 4.64
same,pIC50,Cytochrome P450 2C9,< 4.64
same,pIC50,Cytochrome P450 2D6,< 4.64
same,pIC50,[16],< 4.50
same,pIC50,Cytochrome P450 1A2,< 4.64
same,pIC50,Cytochrome P450 3A4 [13],5.85
same,pEC50,Motilin receptor [4],8.40
same,pIC50,Cytochrome P450 3A4 [15],4.70
C[C@H]1CN(Cc2ccc(CC(=O)N3CCC(Nc4cccc(F)c4)CC3)cc2)CCN1 [CAMICINAL],fraction unbound,[17],0.37
same,bioavailability,[18],51%
same,Activity,Stomach [7],53%
same,bioavailability,[19],48%
same,Activity,Stomach [12],248%
same,pIC50,Cytochrome P450 2C19,< 4.00
same,Tmax,[8],120 min
same,pIC50,Cytochrome P450 2C9,< 4.00
same,pIC50,Cytochrome P450 2D6,4.47
same,Cmax,[9],400 nM
same,Activity,Cytochrome P450 3A4 [2],1.4
same,pEC50,[20],< 6.00
same,pIC50,[16],4.80
same,pIC50,Cytochrome P450 1A2,< 4.00
same,fraction unbound,[21],0.17
same,pEC50,Motilin receptor [4],7.90
same,half-life at 3 µM,[14],46.9 min
same,Activity,Stomach [10],108%
same,AUC,Rattus norvegicus,12 kg·min/L
C[C@H]1CN(Cc2ccc(CC(=O)N3CCC(Nc4ccc(F)cc4)CC3)cc2)CCN1,pEC50,Motilin receptor [4],8.00
same,Intrinsic activity,Motilin receptor [5],0.8
CC[C@H](C)[C@H](NC(=O)[C@@H]1CCCN1C(=O)[C@@H](NC(=O)[C@@H](N)Cc1ccccc1)C(C)C)C(=O)N[C@@H](Cc1ccccc1)C(=O)N[C@H](C(=O)N[C@@H](Cc1ccc(O)cc1)C(=O)NCC(=O)N[C@@H](CCC(=O)O)C(=O)N[C@@H](CC(C)C)C(=O)N[C@@H](CCC(N)=O)C(=O)N[C@@H](CCCNC(=N)N)C(=O)N[C@@H](CCSC)C(=O)N[C@@H](CCC(N)=O)C(=O)N[C@@H](CCC(=O)O)C(=O)N[C@@H](CCCCN)C(=O)N[C@@H](CCC(=O)O)C(=O)N[C@@H](CCCNC(=N)N)C(=O)N[C@@H](CC(N)=O)C(=O)N[C@@H](CCCCN)C(=O)NCC(=O)N[C@@H](CCC(N)=O)C(=O)O)[C@@H](C)O,pEC50,Motilin receptor [4],10.40
same,Intrinsic activity,Motilin receptor [5],1
CCCC[C@H](NC(=O)[C@H](CCCNC(=N)N)NC(=O)[C@H](CCC(N)=O)NC(=O)[C@H](CC(C)C)NC(=O)[C@H](CCC(=O)O)NC(=O)CNC(=O)[C@H](Cc1ccc(O)cc1)NC(=O)[C@@H](NC(=O)[C@H](Cc1ccccc1)NC(=O)[C@@H](NC(=O)[C@@H]1CCCN1C(=O)[C@@H](NC(=O)[C@@H](N)Cc1ccccc1)C(C)C)[C@@H](C)CC)[C@@H](C)O)C(=O)N[C@@H](CCC(N)=O)C(=O)N[C@@H](CCC(=O)O)C(=O)N[C@@H](CCCCN)C(=O)N[C@@H](CCC(=O)O)C(=O)N[C@@H](CCCNC(=N)N)C(=O)N[C@@H](CC(N)=O)C(=O)N[C@@H](CCCCN)C(=O)NCC(=O)N[C@@H](CCC(N)=O)C(=O)O,Activity,Stomach [7],740%
same,half-life at 0.3 µM,[22],11.4 min
same,Activity,Stomach [11],721%
C[C@@H]1CN(Cc2ccc(CC(=O)N3CCC(Nc4ccc(F)cc4)CC3)cc2)C[C@H](C)N1,pIC50,Cytochrome P450 3A4 [1],4.39
same,Activity,Cytochrome P450 3A4 [2],2.7
same,pIC50,Cytochrome P450 3A4 [3],4.23
same,pEC50,Motilin receptor [4],7.40
same,Intrinsic activity,Motilin receptor [5],0.9
